Test results as given in article PMC8276234 (Journal of medicinal chemistry, 2019).

Experiments:
GRP78 = assay: Western blot, GRP78 expression; format: cell-based, human; details: U87MG cells; 20 μM (PACMA31 1.0 μM), 24 hours
Summary of the method: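 Treated U87MG cells were lysed by sonication in Tris/NaCl/Triton X-100/SDS buffer (pH 7.4) and spun at 13,500×g, 4 °C, 10 min. Protein was quantified by BCA. 30 μg per lane ran on 10% gels and transferred to PVDF. Primary antibodies were applied overnight at 4 °C. Fluorescent secondaries were imaged.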

PDI = PDI (Homo sapiens, UniProt P07237); assay: PDI reductase assay after competition with N-acetyl cysteine; format: biochemical; details: compound 40 μM; 0, 1, 2 or 5 mM NAC; listed as BAP2
Sequence of PDI (P07237 18-508): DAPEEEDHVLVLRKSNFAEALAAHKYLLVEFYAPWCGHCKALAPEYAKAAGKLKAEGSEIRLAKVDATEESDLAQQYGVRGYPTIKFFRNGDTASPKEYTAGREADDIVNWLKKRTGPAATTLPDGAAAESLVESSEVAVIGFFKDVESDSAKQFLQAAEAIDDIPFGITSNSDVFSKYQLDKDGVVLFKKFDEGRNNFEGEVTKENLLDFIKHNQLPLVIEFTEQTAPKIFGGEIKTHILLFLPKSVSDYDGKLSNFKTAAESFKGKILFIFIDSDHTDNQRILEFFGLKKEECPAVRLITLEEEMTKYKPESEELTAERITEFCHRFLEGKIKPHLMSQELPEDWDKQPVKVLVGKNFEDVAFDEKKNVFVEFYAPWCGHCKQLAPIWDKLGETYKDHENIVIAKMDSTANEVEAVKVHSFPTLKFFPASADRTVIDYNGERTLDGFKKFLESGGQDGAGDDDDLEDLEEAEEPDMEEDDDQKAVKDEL
Summary of the method: (§1)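 N-terminal His-tagged human PDI was expressed in E. coli BL21(DE3) pLysS with 1 mM IPTG for 4 h at 37 °C. It was purified on Ni-NTA and dialyzed into 100 mM sodium phosphate, 2 mM EDTA, pH 7.0. PDI (0.4 μM) was preincubated 1 h with compound in phosphate/EDTA buffer with 8 μM DTT. DTT (500 μM) and bovine insulin (130 μM) were then added at room temperature. Aggregation was read at 620 nm. Percent activity came from the 0–80 min change, corrected for DTT alone.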

C53S/C397S PDI = C53S/C397S PDI (Homo sapiens, UniProt P07237, C397S/C53S); assay: Thermal shift assay, C53S/C397S PDI; format: binding; details: 100 μM
Sequence of C53S/C397S PDI (P07237 18-508 C53S/C397S): as the sequence (P07237 18-508) above, with C36S, C380S counted along it
Summary of the method: (§2)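 Purified PDI (wild-type, C53S/C397S or H256A; 0.5 mg/mL in 50 mM Tris, pH 7.0) was mixed with compound in DMSO and ROX dye. Samples were heated from 25 to 99 °C at 1 °C/min. Boltzmann melting temperature was compared with the 5% DMSO control.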

A172 cells [1] = assay: Wound healing assay; format: cell-based, human; details: 24 hours, BAP2 at 10 μM
Summary of the method: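 A172 cells were seeded at 50,000/well, grown overnight, then kept in serum-free DMEM for 24 h. A scratch was made and compounds added. Cells grew 24 h, until DMSO-control scratches closed, then were Giemsa-stained and imaged at 10X.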

b’ domain of PDI = b’ domain of PDI (Homo sapiens, UniProt P07237); assay: ANS spectral scan; format: binding; details: 5 μM PDI, 100 μM compound
Sequence of b’ domain of PDI (P07237 18-508): as the sequence (P07237 18-508) above
Summary of the method: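 Human PDI was preincubated with 100 μM compound or matching DMSO in TBS at 37 °C for 1 h. ANS was then added, followed by 20 min in the dark at 25 °C. Fluorescence spectrum: Ex 370 nm, Em 400–700 nm.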

wild-type PDI = wild-type PDI (Homo sapiens, UniProt P07237); assay: Thermal shift assay, wild-type PDI; format: binding; details: recombinant PDI, dose-dependent, up to 100 μM
Sequence of wild-type PDI (P07237 18-508): as above
Summary of the method: as §2

H256A PDI [2] = target: T1, H256A PDI (Homo sapiens, UniProt P07237, H256A); assay: Thermal shift assay, H256A PDI; format: binding; details: 100 μM
T1 sequence (P07237 18-508 H256A): as the sequence (P07237 18-508) above, with H239A counted along it
Summary of the method: as §2

H256A PDI [3] = target: T1, H256A PDI; assay: PDI reductase assay, H256A mutant PDI; format: biochemical; details: 10 μM
Summary of the method: as §1

D54 cells = assay: Clonogenic survival assay with ionizing radiation; format: cell-based; details: 1 μM, 0-6 Gy
Summary of the method: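 D54 monolayer cells (37 °C, 5% CO2, mycoplasma-tested, STR-authenticated) were irradiated at 0, 1, 2, 4 or 6 Gy and plated immediately at 200, 200, 400, 600 and 1000 cells/well. Test compounds (1 μM), reference inhibitor (0.05 μM) or DMSO were added. After 10–12 days, colonies were stained with 0.1% crystal violet.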

GBM cell = assay: Combination with As2O3, GBM cell proliferation; format: cell-based
U87MG = assay: MTT growth inhibition assay, U87MG; format: cell-based, human; details: read-out: IC50, cytotoxicity U87MG, 72 hours, listed as 6 (BAP2)
Summary of the method: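 U87MG seeded at 5000 cells/well, incubated overnight at 37 °C and 5% CO2, then given test compound or vehicle for 72 h. MTT (3 mg/mL) was added for 4 h at 37 °C. Formazan was dissolved in DMSO with 15 min shaking at room temperature and read at 570 nm. Inhibition was calculated as [1-(At-Ab)/(Ac-Ab)]×100 against untreated and blank wells.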

A172 cells [4] = assay: Transwell migration assay; format: cell-based, human; details: 4 hours, 30 μM
Summary of the method: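 Treated A172 cells (1 x 10^5) were seeded into inserts with 8.0 µm PET membranes in serum-free medium. The lower well held DMEM with 10% FBS, and FBS-free wells served as control. After 4 h, cells were Giemsa-stained and 5 fields per well were imaged at 10X.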

- activity after competition with N-acetyl cysteine (NAC) (PDI): unaffected by up to 5 mM NAC
- stabilization (thermal shift) in the C53S/C397S mutant (C53S/C397S PDI): but not the C53S/C397S mutant
- effect on ANS fluorescence (b’ domain of PDI): hindered the ability of ANS to fluoresce
- increase of melting temperature (wild-type PDI): more than 1 °C
- stabilization (thermal shift) in the H256A mutant (H256A PDI [2]): abolished
- activity against H256A mutant PDI (H256A PDI [3]): abolished upon mutation
Structure (SMILES): N#Cc1cccc(/C=C/C(=O)c2ccc(O)cc2)c1 [Compound 6, (E)-3-(3-(4-Hydroxyphenyl)-3-oxoprop-1-en-1-yl)benzonitrile]
- expression of GRP78 (GRP78): increase in expression of GRP78
- wound healing / cell migration (A172 cells [1]): inhibited wound healing
- synergy with ionizing radiation (IR) (D54 cells): synergized with IR
- inhibition of GBM cell proliferation in combination with As2O3 (GBM cell): synergistically
- IC50 (U87MG): 10.3 ± 2.3 µM
- transwell migration (A172 cells [4]): inhibited migration
